This sample holds only a part of the variants without activity.
B1: tRNA (parent)
chain: GUUCCGUUGGCGUAAUGGUAACGCGUCUCCCUCCUAAGGAGAAGACUGCGGGUUCGAGUCCCGUACGGAACG

Variants of: B1
Experiment: yeast fitness relative to wild type (ratio to wild type); higher = fitter; tRNA-Arg(CCU), competitive growth, 37 C, YPD
Outline: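 For this measurement, the tRNA-Arg(CCU) gene was varied by chemical synthesis at a 3% per-site mutation rate across 69 sites, and each variant was placed at the native genomic locus in Saccharomyces cerevisiae. The pooled strains went through a 24-hour competition in YPD at 37°C in six parallel replicates, with amplicons from start and end populations read by 100-nucleotide paired-end sequencing. Darwinian fitness relative to wild type followed from the change in each genotype's frequency. Genotypes needed ≥ 100 starting reads, and estimates < 0.5 were set to 0.5.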
Variant C34U U54C C61A has a yeast fitness of no more than 0.5.
For U35A A37G A43U A45C C61U, the yeast fitness was no more than 0.5.
C34U U35G G38A C62U A65C G67A gave a yeast fitness of no more than 0.5.
U35C A65C showed a yeast fitness of 0.807.
For A36C C66U, the yeast fitness was 0.575.
C34U G39C G50A gave a yeast fitness of 0.557.
Variant U35A A57U U59C has a yeast fitness of no more than 0.5.
In the case of U35C C66G, the yeast fitness is reported as 0.657.
U35C C66U showed a yeast fitness of 0.781.
A36G A40G gave a yeast fitness of 1.01.
In the case of A36G A37C A43G, the yeast fitness is reported as 0.63.
U35A A37U G52A U59C C66A G67A gave a yeast fitness of no more than 0.5.
U35G A69C gave a yeast fitness of 0.592.
With C34U A40G C46A C49G A65G the yeast fitness was no more than 0.5.
Variant C34U G58C C62G G67A has a yeast fitness of no more than 0.5.
C34U A36C C46G gave a yeast fitness of no more than 0.5.
In the case of A36C A45C U54A A57C, the yeast fitness is reported as 0.538.
A36G A42C C49A gave a yeast fitness of 0.548.
With C34U A69U the yeast fitness was 0.667.
Variant A36C U64A has a yeast fitness of 0.932.
For A36C U64C, the yeast fitness was 0.824.
C34U G50A U59C C62A U64A gave a yeast fitness of no more than 0.5.
A36G A40C A42G C61U showed a yeast fitness of 0.566.
U35A G44A showed a yeast fitness of 0.715.
C34U C46U A69G A70U showed a yeast fitness of no more than 0.5.
C34U C49U A69U gave a yeast fitness of 0.607.
With U35C G39A the yeast fitness was 0.886.
Variant C34U C49U A65C has a yeast fitness of 0.612.
Variant U35C G52A has a yeast fitness of 0.658.
In the case of U35G G52A, the yeast fitness is reported as no more than 0.5.
In the case of A36C A37U G50C C66U, the yeast fitness is reported as 0.56.
U35C C46A C49A showed a yeast fitness of no more than 0.5.
For A36U A42C C61G, the yeast fitness was no more than 0.5.
Work on C34U A57U yielded a yeast fitness of no more than 0.5.
Variant C34U A57G has a yeast fitness of 0.737.
With U35G U53G the yeast fitness was 0.592.
Variant A36G A45C G52C A69C has a yeast fitness of 0.54.
For A36C G58A, the yeast fitness was 0.618.
In the case of A36G A37U C61G, the yeast fitness is reported as no more than 0.5.
With C34U A40G U47C the yeast fitness was no more than 0.5.
U35A G38C gave a yeast fitness of 0.527.
For U35C C55U C62A, the yeast fitness was 0.527.
Work on C34U C60G A69G yielded a yeast fitness of no more than 0.5.
With A36G G56A A70G the yeast fitness was 0.595.
With C34U C46U U64A the yeast fitness was 0.642.
Variant U35G G67A has a yeast fitness of 0.616.
U35A U54C C61G gave a yeast fitness of 0.645.
Work on U35A A65G yielded a yeast fitness of 0.751.
For C34U A42C, the yeast fitness was 0.664.
Variant C34U A42U has a yeast fitness of 0.74.
For A36C C49U G67C, the yeast fitness was 0.532.
C34U A36U showed a yeast fitness of no more than 0.5.
For U35A C49U, the yeast fitness was 0.761.
Work on U35G G51A A65C yielded a yeast fitness of 0.622.
With U35G C49A the yeast fitness was 0.595.
C34U G51U U54A C60U A65C gave a yeast fitness of no more than 0.5.
U35C G50A C55U gave a yeast fitness of no more than 0.5.
In the case of U35G U64C A69C, the yeast fitness is reported as no more than 0.5.
With A36C A57U C60A the yeast fitness was no more than 0.5.
Work on A36G A57G C61U yielded a yeast fitness of 0.56.
A36U A40U C60A showed a yeast fitness of 0.713.
With U35C A40C the yeast fitness was 0.795.
U35C A40G gave a yeast fitness of 0.711.
For A36C A40G C46U, the yeast fitness was 0.569.
A36G A45C A57C U64A G68A gave a yeast fitness of no more than 0.5.
A36G U47C showed a yeast fitness of 0.989.
Variant A36U A43C G44C G48C has a yeast fitness of no more than 0.5.
U35C G44C showed a yeast fitness of 0.88.
C34U C49A G56C C62A A65C showed a yeast fitness of 0.519.
Variant U35A A37G C49A has a yeast fitness of no more than 0.5.
Work on A36C G38C yielded a yeast fitness of 0.524.
Variant A36G U64C C66U has a yeast fitness of 0.768.
C34U A37U G58C gave a yeast fitness of 0.543.
With C34U G50C the yeast fitness was 0.528.
A36C A42U showed a yeast fitness of 0.639.
Variant A36C A43U has a yeast fitness of 0.575.
In the case of U35A A57C C62U, the yeast fitness is reported as no more than 0.5.
Work on U35A C46A C49G G52A yielded a yeast fitness of 0.572.
Work on U35C C46A A70U yielded a yeast fitness of 0.767.
In the case of U35C C62U, the yeast fitness is reported as 0.882.
In the case of C34U G68C, the yeast fitness is reported as 0.773.
Work on C34G U59C yielded a yeast fitness of 0.602.
In the case of C34U G52C A70U, the yeast fitness is reported as no more than 0.5.
With A36G G67C the yeast fitness was 0.759.
Variant U35C A45U C49A has a yeast fitness of 0.594.
Work on A36C G38A G58A yielded a yeast fitness of 0.562.
Work on U35C G50C U54A yielded a yeast fitness of no more than 0.5.
Variant C34U C62G C66G G67U has a yeast fitness of no more than 0.5.
C34U A42C A43U showed a yeast fitness of no more than 0.5.
In the case of U35G A40C, the yeast fitness is reported as 0.682.
Variant U35A G58A G67C has a yeast fitness of no more than 0.5.
For A36C A42U A65U, the yeast fitness was 0.647.
With C34U A36U C66U A69U the yeast fitness was 0.612.
Variant A36C A45U U59A has a yeast fitness of no more than 0.5.
With A36C A37C U53G C66U A70C the yeast fitness was 0.531.
Work on C34U G48A C49G yielded a yeast fitness of 0.563.
In the case of A36C G56C A57C, the yeast fitness is reported as 0.593.
With C34U A65U the yeast fitness was 0.574.
In the case of U35G C61U, the yeast fitness is reported as 0.792.
In the case of A36G A45U A70U, the yeast fitness is reported as 0.708.
Work on A36G C55U G68C yielded a yeast fitness of 0.594.
In the case of C34U G44A A65G, the yeast fitness is reported as no more than 0.5.
C34U A42U C66U showed a yeast fitness of no more than 0.5.
For A36G A70C, the yeast fitness was 1.02.
For A36G A70U, the yeast fitness was 0.832.
A36G A70G gave a yeast fitness of 0.914.
In the case of U35C U59A A70C, the yeast fitness is reported as no more than 0.5.
For U35A A45C G68U, the yeast fitness was no more than 0.5.
With A36G C66U A69U the yeast fitness was 0.76.
In the case of A36C C46G G51A, the yeast fitness is reported as no more than 0.5.
C34U U35C A40C gave a yeast fitness of no more than 0.5.
A36G C61G A69G gave a yeast fitness of 0.56.
With U35C A42C the yeast fitness was 0.819.
In the case of U35C A42U, the yeast fitness is reported as 0.819.
U35A A43C C49A gave a yeast fitness of 0.566.
In the case of C34U C46G A69U, the yeast fitness is reported as 0.576.
Work on A36C G68A yielded a yeast fitness of 0.56.
A36G A40U G44A gave a yeast fitness of 1.06.
With A36C A37G G56A the yeast fitness was no more than 0.5.
Work on A36U A37U C55U yielded a yeast fitness of 0.634.
In the case of C34U G44C U47G A65G, the yeast fitness is reported as no more than 0.5.
Variant U35A C46A C49G G52A C60U has a yeast fitness of 0.661.
C34U C60U showed a yeast fitness of 0.563.
With U35C A43U U47A the yeast fitness was no more than 0.5.
With A36C G38C G50C G51A G63C the yeast fitness was 0.642.
Work on C34U U35C yielded a yeast fitness of 0.607.
Variant C34U A40C has a yeast fitness of 0.613.
C34U G51U C60U C62U A65C A69G gave a yeast fitness of no more than 0.5.
For A36G G38C G58C, the yeast fitness was 0.687.
U35C G68C showed a yeast fitness of 0.644.
In the case of U35C G68A, the yeast fitness is reported as 0.67.
For U35C G68U, the yeast fitness was 0.657.
C34U A37U C66U showed a yeast fitness of no more than 0.5.
A36U A43U showed a yeast fitness of 0.638.
For U35C G44A A57U C66G, the yeast fitness was no more than 0.5.
A36C A40C showed a yeast fitness of 0.572.
A36G A45C G52C showed a yeast fitness of 0.533.
With A36C U59C the yeast fitness was 0.562.
With C34U C55G the yeast fitness was 0.56.
For C34U A40C G68C, the yeast fitness was no more than 0.5.
With C34U G51C G58C the yeast fitness was no more than 0.5.
In the case of A36G A42U U53C G58C, the yeast fitness is reported as 0.569.
In the case of U35C G51U, the yeast fitness is reported as 0.527.
Work on A36G G38C G63A yielded a yeast fitness of no more than 0.5.
A36G A45C C66U gave a yeast fitness of 0.787.
C34U A70G gave a yeast fitness of 0.803.
Work on C34U A70U yielded a yeast fitness of 0.662.
For C34U A70C, the yeast fitness was 0.73.
Variant A36G C62G has a yeast fitness of 0.905.
A36G C62U gave a yeast fitness of 1.05.
Work on A36G C62A yielded a yeast fitness of 0.672.
In the case of A36G G68C, the yeast fitness is reported as 0.779.
In the case of C34U A37G, the yeast fitness is reported as 0.538.
Work on C34U C49U C55U G67A yielded a yeast fitness of no more than 0.5.
For U35A G38A C61G, the yeast fitness was no more than 0.5.
U35C G50C gave a yeast fitness of 0.703.
With U35C G50A the yeast fitness was 0.927.
Work on A36C G50C U53C yielded a yeast fitness of no more than 0.5.
With U35C U53A the yeast fitness was 0.56.
For U35G C55U, the yeast fitness was 0.664.
For A36G A43U U47G U53G, the yeast fitness was no more than 0.5.
U35A A57U C66G showed a yeast fitness of no more than 0.5.
With C34U A36U C66U the yeast fitness was no more than 0.5.
In the case of U35A C60G C62G G68A, the yeast fitness is reported as no more than 0.5.
Work on U35A C49G C60A yielded a yeast fitness of no more than 0.5.
For U35C C46U A69U, the yeast fitness was 0.832.
Work on U35G A65U yielded a yeast fitness of 0.606.

Reference: the RNAGym collection of RNA variant scans (doi:10.1126/science.aae0568)
